The subject of the experiment is Candida albicans CaCi-2 growth, Alamar Blue fluorescence, 48 h. The experiment can be described thus: single-agent growth inhibition of fluconazole-resistant C. albicans, dose response, CaCi-2 strain, Alamar Blue, dry powder, set 4 (AID 624006). Summed up:
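Assay system: Candida albicans CaCi-2, a fluconazole-resistant isolate, whole cells | Quantity: Fungal inoculum at starting absorbance 0.00015 (600 nm) | Medium: MOPS-buffered RPMI 1640 plus uridine, glucose | Times: 48 h at 37 °C, 2 h dye | Signal: Alamar Blue fluorescence | Benchmarks: Amphotericin 10 µM positive control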

Each structure is given as a SMILES string. Where “and” joins values, the source holds several entries; their conditions need not be identical. Identical values can stand only once.

Turning to `CCOC(=O)N1C(=O)C2(CCCCC2)N(c2cccc(C)c2)C1=S`, the concentration at half-maximal activity (AC50) was 194 nM. On to `CCOC(=O)N1C(=O)C2(CCCCC2)N(c2ccc(Cl)cc2)C1=S`, for which the concentration at half-maximal activity (AC50) is 65.7 nM. In the case of `CC1/C=C/C=C\C=C\C=C\C=C\C=C\C=C\C(O[C@H]2OC(C)C(O)C(N)C2O)CC2OC(O)(CC(O)CC(O)C(O)CCC(O)CC(O)CC(=O)OC(C)C(C)C1O)CC(O)C2C(=O)O` (some centres not stated) it was 64.5 nM; in that of `CCOC(=O)N1C(=O)C2(CCCCC2)N(c2ccc(C#N)cc2)C1=S`, 88.9 nM.

As to `CCOC(=O)N1C(=O)C2(CCCCC2)N(c2ccccc2)C1=S`, the concentration at half-maximal activity (AC50) was 202 nM.

As to `CCOC(=O)N1C(=O)C2(CCCCC2)N(c2ccc(F)cc2)C1=S`, the AC50 is 39.9 nM. In the case of `CCOC(=O)N1C(=O)C2(CCCCC2)N(c2ccc(C)cc2)C1=S` it was 223 nM and 253 nM.

By AC50 is commonly meant the concentration giving half of the maximal activity seen.

Values taken from PubChem BioAssay AID624006 (Broad Institute, 2012).
